Measured values as given in paper PMC3722612 (Archives of biochemistry and biophysics, 2013).

Experiments:
[1] = tested on: CC(=O)N[C@H]1[C@@H](OP(=O)(O)OP(=O)(O)OC[C@H]2O[C@@H](n3ccc(=O)[nH]c3=O)[C@H](O)[C@@H]2O)O[C@H](C)[C@@H](N)[C@@H]1O; test: purified protein; settings: conditions not stated separately for this enzyme
[2] = tested on: CC(=O)SCCNC(=O)CCNC(=O)[C@H](O)C(C)(C)COP(=O)(O)OP(=O)(O)OC[C@H]1O[C@@H](n2cnc3c(N)ncnc32)[C@H](O)[C@@H]1OP(=O)(O)O; test: purified protein; settings: conditions not stated separately for this enzyme
WeeH = WeeH (Acinetobacter baumannii, UniProt V5RC66); test: radioactive transfer to Und-P, organic extraction; assay type: biochemical; settings: undecaprenyl phosphate, 50 mM MgCl2, 30 mM Tris-acetate pH 8.0, 1% Triton X-100, 3% DMSO, 25 °C
WeeI = test: continuous DTNB; assay type: biochemical, Acinetobacter baumannii; settings: AcCoA saturating, 5 mM MgCl2, 50 mM HEPES pH 7.4, 25 °C
Method in brief: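 AcCoA and UDP-4-amino varied separately, the other held saturating; AcCoA Km taken at 4 mM UDP-4-amino. Initial rates from the linear portion over 5 min; duplicates; background without UDP-4-amino subtracted.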

[3] = tested on: CC(=O)N[C@H]1[C@@H](OP(=O)(O)OP(=O)(O)OC[C@H]2O[C@@H](n3ccc(=O)[nH]c3=O)[C@H](O)[C@@H]2O)O[C@H](C)C(=O)[C@@H]1O; test: purified protein; settings: conditions not stated separately for this enzyme
N[C@@H](CCC(=O)O)C(=O)O = test: purified protein; settings: conditions not stated separately for this enzyme

Compound: PglB-ATD (Neisseria gonorrhoeae FA 1090)
- Km [1]: 192 ± 26 µM
- kcat [1]: 2000 ± 82 s⁻¹
- kcat/Km [1]: 1e+07 M⁻¹ s⁻¹
- Km [2]: 338 ± 47 µM
- kcat [2]: 2300 ± 110 s⁻¹
- kcat/Km [2]: 6.9e+06 M⁻¹ s⁻¹

Compound: CC(=O)N[C@H]1[C@@H](OP(=O)(O)OP(=O)(O)OC[C@H]2O[C@@H](n3ccc(=O)[nH]c3=O)[C@H](O)[C@@H]2O)O[C@H](C)[C@@H](NC(C)=O)[C@@H]1O [UDP-diNAcBac, UDP-2,4-diacetamido-2,4,6-trideoxy-α-D-glucose]
- radioactive transfer to Und-P, organic extraction (WeeH): This phosphoglycosyltransferase exhibited clear selectivity for UDP-diNAcBac over all other UDP-sugars

Compound: CC(=O)N[C@H]1[C@@H](OP(=O)(O)OP(=O)(O)OC[C@H]2O[C@@H](n3ccc(=O)[nH]c3=O)[C@H](O)[C@@H]2O)O[C@H](C)[C@@H](N)[C@@H]1O [UDP-4-amino, UDP-2-acetamido-4-amino-2,4,6-trideoxy-α-D-glucose]
- Km (WeeI): 4300 ± 140 µM

Compound: PglD (Campylobacter jejuni subsp. jejuni NCTC 11168 = ATCC 700819)
- Km [1]: 311 ± 23 µM
- kcat [1]: 12000 ± 380 s⁻¹
- kcat/Km [1]: 4e+07 M⁻¹ s⁻¹
- Km [2]: 194 ± 30 µM
- kcat [2]: 11000 ± 500 s⁻¹
- kcat/Km [2]: 5.5e+07 M⁻¹ s⁻¹

Compound: PglE (Campylobacter jejuni subsp. jejuni NCTC 11168 = ATCC 700819)
- Km [3]: 366 ± 57 µM
- kcat [3]: 2.4 ± 0.1 s⁻¹
- kcat/Km [3]: 6600 M⁻¹ s⁻¹
- Km (N[C@@H](CCC(=O)O)C(=O)O): 11,000 ± 340 μM
- kcat (N[C@@H](CCC(=O)O)C(=O)O): 0.028 ± 0.0003 s⁻¹
- kcat/Km (N[C@@H](CCC(=O)O)C(=O)O): 2.6 M⁻¹ s⁻¹
